Measured values pooled from the literature.
Each line is one published result; the experiments were not run side by side.
TNKS2: Poly [ADP-ribose] polymerase tankyrase-2 (TNKS2, Homo sapiens, UniProt Q9H2K2)
FLT3: Receptor-type tyrosine-protein kinase FLT3 (FLT3, Homo sapiens, UniProt P36888)
TOP2A: DNA topoisomerase 2-alpha (TOP2A, Homo sapiens, UniProt P11388)
HTR2B: 5-hydroxytryptamine receptor 2B (HTR2B, Homo sapiens, UniProt P41595)

Compound | target | test | IC50
CC(C)(O)c1ccc(-c2nc3cc(NC(=O)c4ccc(-c5ccccc5)cc4)ccc3c(=O)[nH]2)cc1 | TNKS2 | enzyme activity, inhibitor | 0.035 µM
Cc1n[nH]c2ccc3nc(-c4ccc(C(=O)NCCN(C)C)cc4F)c4c(c3c12)CCCCC4 | FLT3 | enzyme activity, inhibitor | 0.138 µM
COc1cc(-c2ccccc2)ncc1C(=O)Nc1ccc2c(=O)[nH]c(-c3ccc(C(C)(C)O)cc3)nc2c1 | TNKS2 | enzyme activity, inhibitor | 0.00346 µM
CNc1cccc(Nc2nc(-c3ccncc3)nc3c2CNCC3)c1 | TOP2A | enzyme activity, inhibitor | 160 µM
CCCCCCC#Cc1cncc(-c2nnc(SCc3cc([N+](=O)[O-])cc([N+](=O)[O-])c3)n2CCOC2OC(CN)C(O)C2O)c1 (stereo not drawn) | mraY (Staphylococcus aureus, UniProt Q2FZ93) | enzyme activity, inhibitor | 78 µM
CNC(=O)[C@H](Cc1c[nH]c2ccccc12)NC(=O)[C@@H](CC(=O)NO)CC(C)C | Stromelysin-1 (MMP3, Homo sapiens, UniProt P08254) | enzyme activity, inhibitor | 0.0125 µM
Cc1cc(-c2ccccc2)nnc1NCCN1CCOCC1 | HTR2B | calcium signal, antagonist | 6.2 µM
CN(C)CCNC(=O)c1ccc(-c2nc3ccc4[nH]ncc4c3c3c2CCC3)cc1 | Receptor-type tyrosine-protein kinase FLT3 (FLT3, Homo sapiens, UniProt P36888, ITD) | enzyme activity, inhibitor | 0.659 µM
CN1CCC(CNc2ccc3ncc(-c4cccc(OC(F)(F)F)c4)n3n2)CC1 | HTR2B | calcium signal, antagonist | 2.81 µM
CN(C)c1cccc(Nc2nc(-c3ccncc3)nc3c2CNCC3)c1 | TOP2A | enzyme activity, inhibitor | 140 µM
Cc1n[nH]c2ccc3nc(-c4ccc(C(=O)NCCN(C)C)cc4)c4c(c3c12)CCCCC4 | Receptor-type tyrosine-protein kinase FLT3 (FLT3, Homo sapiens, UniProt P36888, F691L) | enzyme activity, inhibitor | 0.104 µM
CC(C)(O)c1ccc(-c2nc3cc(NC(=O)c4cnc(OCc5ccccc5)nc4)ccc3c(=O)[nH]2)cc1 | TNKS2 | enzyme activity, inhibitor | 0.0163 µM
COc1cccc(Nc2nc(-c3ccncc3)nc3c2CNCC3)c1 | TOP2A | enzyme activity, inhibitor | 120 µM
CN(C)CCNC(=O)c1ccc(-c2nc3ccc4[nH]ncc4c3c3c2CCCCC3)cc1 | FLT3 | enzyme activity, inhibitor | 0.048 µM
Cn1cc(C2=C(c3cn(CCCSC(=N)N)c4ccccc34)C(=O)NC2=O)c2ccccc21 | Mitogen-activated protein kinase kinase kinase 8 (MAP3K8, Homo sapiens, UniProt P41279) | enzyme activity, inhibitor | 11 µM
